Measured values reported in ChEMBL document CHEMBL1138022, “Structurally simplified macrolactone analogues of halichondrin B” (Bioorg Med Chem Lett, 2004).

Legend:
U-937 = assay: In vitro inhibitory concentration required to inhibit the growth of U937 cells was determined by mitotic block reversibility assay; format: functional; details: Homo sapiens
Procedure, shortened: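 Reversibility assay in human histiocytic lymphoma U937 cells. After drug washout, flow cytometry scored whether a complete mitotic block was still maintained 10 h later.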

DLD-1 = assay: In vitro inhibitory concentration required to inhibit the growth of DLD-1 cells under continuous exposure conditions for 3-4 days; format: functional, cell-based; details: Homo sapiens
Procedure, shortened: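 Human colon cancer DLD-1 cells were exposed to compound continuously for 3–4 days and growth inhibition was measured. IC50 is given ± SEM, with n the number of experiments.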

P388 = assay: Fold resistance calculated as the inhibition concentration ratio between retrovirally transformed P388/VMDRC.04 and parental P388 cells; format: functional
Procedure, shortened: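 P-glycoprotein-mediated efflux assessed in murine P388/VMDRC.04, a retrovirally transformed multidrug-resistant subline of P388/S leukemia cells, alongside parental P388 cells. Growth inhibition IC50 was measured in each line. Fold resistance is the IC50 ratio of P388/VMDRC.04 to parental P388.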

Row | Compound | IC99 (U-937) | IC50 (DLD-1) | FR (P388)
1 | C=C1C2C[C@@H]3O[C@H](C[C@@H](O)CO)[C@H](OC)[C@H]3OC(=O)C[C@H]3CC[C@@H]4OC5[C@H]6O[C@H]7C[C@](CC[C@H]8CC(=C)[C@H](CC[C@@H](C[C@H]1C)O2)O8)(OC6[C@H]4O3)O[C@H]57 | 0.02 µM | 0.67 nM | 9.3
2 | C=C1C[C@@H]2CC[C@@]34C[C@@H]5O[C@@H]6C(O[C@H]7CC[C@H](CC(=O)O[C@@H]8[C@@H](OC)[C@@H](C[C@H](O)CO)O[C@H]8C[C@H]8O[C@@H](CC[C@@H]1O2)C[C@@H](C)C8=C)O[C@@H]7[C@@H]6O3)[C@H]5O4 | 0.015 µM | 0.67 nM | 6.2
